Active and inactive are the calls of the source. The rule behind the calls is not given here. Peptide text beside a SMILES is read from it.
Tests used:
J774.A1 [1] = experiment: Antiinflammatory activity in mouse J774A.1 cells assessed as decrease in LPS-stimulated TNFalpha production at 30 ug/ml; assay type: functional; parameters: scale not given: the % may be the effect or the level left
In short: (§1)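 J774A.1 murine macrophages at 1 × 10⁶/mL in RPMI 1640 with 10% heat-inactivated FBS and 2 mM L-glutamine, 37 °C, 5% CO₂. Cells preincubated with cyclopeptide at 37 °C for 30 min, then stimulated with LPS (0.1 µg/mL) for a further 6 h. TNF-α and IL-6 in culture medium measured by ELISA. DMSO-treated cells served as controls.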

J774.A1 [2] = experiment: Antiinflammatory activity in mouse J774A.1 cells assessed as decrease in LPS-stimulated IL6 production at 30 ug/ml; assay type: functional; parameters: scale not given: the % may be the effect or the level left; in short: as §1
J774.A1 [3] = experiment: Antiinflammatory activity in mouse J774A.1 cells assessed as decrease in LPS-stimulated TNFalpha production at 1 ug/ml; assay type: functional, cell-based; in short: as §1
J774.A1 [4] = experiment: Antiinflammatory activity in mouse J774A.1 cells assessed as decrease in LPS-stimulated TNFalpha production at 3 ug/ml; assay type: functional, cell-based; in short: as §1
J774.A1 [5] = experiment: Antiinflammatory activity in mouse J774A.1 cells assessed as decrease in LPS-stimulated IL6 production at 3 ug/ml; assay type: functional, cell-based; in short: as §1
J774.A1 [6] = experiment: Antiinflammatory activity in mouse J774A.1 cells assessed as decrease in pam3Cys-stimulated TNFalpha production at 1 ug/ml; assay type: functional, cell-based
In short: (§2)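 J774A.1 murine macrophages at 1 × 10⁶/mL in RPMI 1640 with 10% heat-inactivated FBS and 2 mM L-glutamine, 37 °C, 5% CO₂. Cells pretreated with cyclopeptide for 30 min, then stimulated with the TLR2 ligand Pam3Cys for an additional 6 h. TNF-α or IL-6 in culture medium determined by ELISA.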

J774.A1 [7] = experiment: Antiinflammatory activity in mouse J774A.1 cells assessed as decrease in pam3Cys-stimulated IL6 production at 3 ug/ml; assay type: functional, cell-based; in short: as §2
J774.A1 [8] = experiment: Antiinflammatory activity in mouse J774A.1 cells assessed as decrease in pam3Cys-stimulated TNFalpha production at 3 ug/ml; assay type: functional; in short: as §2
J774.A1 [9] = experiment: Antiinflammatory activity in mouse J774A.1 cells assessed as decrease in LPS-stimulated IL6 production at 3 ug/ml
J774.A1 [10] = experiment: Antiinflammatory activity in mouse J774A.1 cells assessed as decrease in pam3Cys-stimulated IL6 production at 3 ug/ml
J774.A1 [11] = experiment: Antiinflammatory activity in mouse J774A.1 cells assessed as decrease in LPS-stimulated IL6 production at 3 to 50 ug/ml; assay type: functional, cell-based; in short: as §1
J774.A1 [12] = experiment: Antiinflammatory activity in mouse J774A.1 cells assessed as decrease in LPS-stimulated TNFalpha production at 3 to 50 ug/ml; assay type: functional, cell-based; in short: as §1
J774.A1 [13] = experiment: Antiinflammatory activity in mouse J774A.1 cells assessed as decrease in pam3Cys-stimulated IL6 production at 3 to 50 ug/ml; assay type: functional, cell-based; in short: as §2
KB = experiment: Cytotoxicity against human KB cells; assay type: functional, cell-based
HepG2 = experiment: Cytotoxicity against human HepG2 cells; assay type: functional, cell-based
Hep 3B2 = experiment: Cytotoxicity against human Hep3B cells; assay type: functional, cell-based
MDA-MB-231 = experiment: Cytotoxicity against human MDA-MB-231 cells; assay type: functional, cell-based
MCF7 = experiment: Cytotoxicity against human MCF7 cells; assay type: functional, cell-based
A549 = experiment: Cytotoxicity against human A549 cells; assay type: functional, cell-based
Ca9-22 = experiment: Cytotoxicity against human Ca9-22 cells; assay type: functional, cell-based
J774.A1 [14] = experiment: Antiinflammatory activity in mouse J774A.1 cells assessed as decrease in pam3Cys-stimulated TNFalpha production at 5 ug/ml; assay type: functional; in short: as §2
J774.A1 [15] = experiment: Antiinflammatory activity in mouse J774A.1 cells assessed as decrease in pam3Cys-stimulated TNFalpha production at 10 ug/ml; assay type: functional; in short: as §2
J774.A1 [16] = experiment: Antiinflammatory activity in mouse J774A.1 cells assessed as decrease in pam3Cys-stimulated TNFalpha production at 30 ug/ml; assay type: functional; in short: as §2
J774.A1 [17] = experiment: Antiinflammatory activity in mouse J774A.1 cells assessed as decrease in pam3Cys-stimulated TNFalpha production at 50 ug/ml; assay type: functional; in short: as §2
J774.A1 [18] = experiment: Antiinflammatory activity in mouse J774A.1 cells assessed as decrease in pam3Cys-stimulated IL6 production; assay type: functional, cell-based; in short: as §2

CC(C)C[C@@H]1NC(=O)CNC(=O)[C@@H]2CCCN2C(=O)[C@H]([C@@H](C)O)NC(=O)[C@H](Cc2c[nH]c3ccccc23)NC(=O)[C@H](C)NC(=O)[C@H](CC(N)=O)NC1=O [CYCLOMONTANIN A] (cyclo(AWTPGLN))
Activity (J774.A1 [1]): 50%
Activity (J774.A1 [2]): 50%
Activity (J774.A1 [3]): Active
Activity (J774.A1 [4]): Active
Activity (J774.A1 [5]): Active
Activity (J774.A1 [6]): Active
Activity (J774.A1 [7]): Active
Activity (J774.A1 [8]; 1 ug/ml, in the assay text read “at 1 ug/ml” for “at 3 ug/ml”): Active
Activity (J774.A1 [9]): Active
Activity (J774.A1 [10]): Active

CC(C)[C@@H]1NC(=O)[C@H](Cc2c[nH]cn2)NC(=O)[C@H](CC(N)=O)NC(=O)[C@H](Cc2ccccc2)NC(=O)[C@H]([C@@H](C)O)NC(=O)[C@@H]2CCCN2C(=O)[C@@H]2CCCN2C(=O)[C@H](Cc2ccccc2)NC(=O)[C@H](CC(N)=O)NC1=O [CYCLOMONTANIN C] (cyclo(FNHVNFPPT))
Activity (J774.A1 [1]): 50%
Activity (J774.A1 [2]): 50%
Activity (J774.A1 [11]): Active
Activity (J774.A1 [12]): Active
Activity (J774.A1 [13]): Active

CC(C)[C@@H]1NC(=O)[C@H](Cc2ccccc2)NC(=O)CNC(=O)[C@@H]2CCCN2C(=O)[C@H](C)NC(=O)[C@H](CO)NC1=O [ANNUMURICATIN C] (cyclo(APGFVS))
IC50 (KB): 1000 nM
Activity (HepG2): inactive
Activity (Hep 3B2): inactive
Activity (MDA-MB-231): inactive
Activity (MCF7): inactive
Activity (A549): inactive
Activity (Ca9-22): inactive
Activity (J774.A1 [1]): 50%
Activity (J774.A1 [2]): 50%

CC(C)C[C@@H]1NC(=O)CNC(=O)[C@@H]2CCCN2C(=O)[C@H](CC(N)=O)NC(=O)[C@H](C)NC(=O)[C@H](Cc2ccc(O)cc2)NC(=O)[C@@H]2CCCN2C1=O [CYCLOMONTANIN D] (cyclo(ANPGLPY))
Activity (J774.A1 [1]): 50%
Activity (J774.A1 [2]): 50%
inhibition at 3 µg/mL (J774.A1 [8]): 20%
inhibition at 5 µg/mL (J774.A1 [14]): 50%
inhibition at 10 µg/mL (J774.A1 [15]): 60%
inhibition at 30 µg/mL (J774.A1 [16]): 85%
inhibition at 50 µg/mL (J774.A1 [17]): 90%
Activity (J774.A1 [18]): Dose-dependent effect

Reference: ChEMBL document CHEMBL1156640, “Cyclopeptides with anti-inflammatory activity from seeds of Annona montana” (J Nat Prod, 2008)
